Data from ChEMBL document CHEMBL5678806, “NMS-P937, an orally available, specific small-molecule polo-like kinase 1 inhibitor with antitumor activity in solid and hematologic malignancies” (Mol Cancer Ther, 2012).
Active and inactive are the calls of the source. The rule behind the calls is not given here.

How the values were obtained:
[1] = biological target: Ribosomal protein S6 kinase alpha-4 (Homo sapiens) (UniProt O75676); test: Inhibition of N-terminal His6-tagged recombinant human MSK2 (2 to end residues) expressed in baculovirus infected Sf21 cells assessed as residual activity at 1 uM relative to control
[2] = biological target: Casein kinase I isoform gamma-3 (Homo sapiens) (UniProt Q9Y6M4); test: Inhibition of N-terminal 6His-tagged recombinant human CK1gamma3 (1 to 330 residues) expressed in baculovirus infected Sf21 cells assessed as residual activity at 0.1 uM relative to control
Casein kinase I isoform gamma-3 (Homo sapiens), sequence (Q9Y6M4 whole entry, looked up, the tested form may be a part, canonical isoform): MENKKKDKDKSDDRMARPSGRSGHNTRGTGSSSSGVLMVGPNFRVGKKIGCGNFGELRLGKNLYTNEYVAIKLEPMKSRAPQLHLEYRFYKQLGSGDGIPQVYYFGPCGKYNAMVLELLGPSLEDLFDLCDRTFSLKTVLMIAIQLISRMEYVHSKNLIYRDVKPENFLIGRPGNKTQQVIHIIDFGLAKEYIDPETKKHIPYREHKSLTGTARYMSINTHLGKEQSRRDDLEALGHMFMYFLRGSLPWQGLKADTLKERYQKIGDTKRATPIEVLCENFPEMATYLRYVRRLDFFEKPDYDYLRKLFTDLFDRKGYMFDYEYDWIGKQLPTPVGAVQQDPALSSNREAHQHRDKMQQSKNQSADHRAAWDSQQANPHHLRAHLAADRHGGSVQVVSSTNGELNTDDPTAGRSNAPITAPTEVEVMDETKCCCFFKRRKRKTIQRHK

NHDF = test: Induction of DNA damage in human NHDF cells assessed as H2AX phosphorylation at 0.5 to 1 uM incubated for 8 hrs followed by compound washout and measured after 24 to 48 hrs by Western blotting analysis; type: toxicity, cell-based; details: dose 0.5-1 µM
AU565 = test: Antiproliferative activity against human AU565 cells assessed as inhibition of cell growth incubated for 72 hrs by cell-titer glo assay; type: functional, cell-based; details: AU565, 72 h
In short: (§1)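 Cells seeded 10,000–30,000/cm² (adherent) or 100,000/mL (suspension) in medium with 10% fetal calf serum; after 24 h treated in duplicate with serial dilutions for 72 h. Viable cells read by CellTiter-Glo luminescence; IC50 from sigmoidal fit; at least two independent experiments.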

[3] = biological target: Serine/threonine-protein kinase STK11 (Homo sapiens) (UniProt Q15831); test: Inhibition of N-terminal 6His-tagged recombinant full-length human LKB1 expressed in Sf21 cells assessed as residual activity at 0.1 uM relative to control
[4] = Antiproliferative activity against human PL-21 cells assessed as inhibition of cell growth incubated for 72 hrs by cell-titer glo assay; type: functional, cell-based; details: PL-21, 72 h
In short: (§2)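 Cells from ATCC or ECACC, kept in supplier-recommended medium with 1% penicillin-streptomycin at 37°C, 5% CO₂. Seeded at 10,000–30,000/cm² (adherent) or 100,000/mL (nonadherent) in medium with 10% fetal calf serum. Dosed after 24 h in duplicate with serial dilutions. Viable cells read by CellTiter-Glo 72 h later. IC50 from sigmoidal fit. At least two independent experiments.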

[5] = biological target: Tyrosine-protein kinase Fes/Fps (Homo sapiens) (UniProt P07332); test: Inhibition of N-terminal His6-tagged recombinant full length human Fes expressed in baculovirus infected Sf21 cells assessed as residual activity at 1 uM relative to control
[6] = biological target: Tyrosine-protein kinase Fgr (Homo sapiens) (UniProt P09769); test: Inhibition of N-terminal His6-tagged recombinant human Fgr (2 to end residues) expressed in baculovirus infected Sf21 cells assessed as residual activity at 1 uM relative to control
[7] = biological target: Serine/threonine-protein kinase ULK3 (Homo sapiens) (UniProt Q6PHR2); test: Inhibition of N-terminal 6His-tagged recombinant human full-length ULK3 expressed in baculovirus infected Sf21 cells assessed as residual activity at 1 uM relative to control
Serine/threonine-protein kinase ULK3 (Homo sapiens), sequence (Q6PHR2 whole entry, the tested form may be a part): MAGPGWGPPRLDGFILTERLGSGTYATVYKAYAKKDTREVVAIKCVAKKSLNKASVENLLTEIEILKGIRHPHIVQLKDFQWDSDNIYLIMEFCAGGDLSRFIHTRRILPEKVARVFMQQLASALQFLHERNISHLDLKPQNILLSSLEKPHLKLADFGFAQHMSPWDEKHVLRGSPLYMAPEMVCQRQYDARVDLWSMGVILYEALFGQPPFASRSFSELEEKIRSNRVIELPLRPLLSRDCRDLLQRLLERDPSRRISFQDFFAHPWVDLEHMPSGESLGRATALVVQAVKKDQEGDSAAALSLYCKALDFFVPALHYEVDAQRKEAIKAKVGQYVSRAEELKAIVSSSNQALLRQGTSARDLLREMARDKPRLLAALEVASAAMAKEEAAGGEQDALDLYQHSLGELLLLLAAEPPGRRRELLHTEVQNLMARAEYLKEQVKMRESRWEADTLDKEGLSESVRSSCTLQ

[8] = biological target: Rho-associated protein kinase 1 (Homo sapiens) (UniProt Q13464); test: Inhibition of N-terminal His6-tagged recombinant human ROCK-I (17 to 535 residues) expressed in baculovirus infected Sf21 cells assessed as residual activity at 1 uM relative to control
Rho-associated protein kinase 1 (Homo sapiens), sequence (Q13464 2-1354 limits assumed): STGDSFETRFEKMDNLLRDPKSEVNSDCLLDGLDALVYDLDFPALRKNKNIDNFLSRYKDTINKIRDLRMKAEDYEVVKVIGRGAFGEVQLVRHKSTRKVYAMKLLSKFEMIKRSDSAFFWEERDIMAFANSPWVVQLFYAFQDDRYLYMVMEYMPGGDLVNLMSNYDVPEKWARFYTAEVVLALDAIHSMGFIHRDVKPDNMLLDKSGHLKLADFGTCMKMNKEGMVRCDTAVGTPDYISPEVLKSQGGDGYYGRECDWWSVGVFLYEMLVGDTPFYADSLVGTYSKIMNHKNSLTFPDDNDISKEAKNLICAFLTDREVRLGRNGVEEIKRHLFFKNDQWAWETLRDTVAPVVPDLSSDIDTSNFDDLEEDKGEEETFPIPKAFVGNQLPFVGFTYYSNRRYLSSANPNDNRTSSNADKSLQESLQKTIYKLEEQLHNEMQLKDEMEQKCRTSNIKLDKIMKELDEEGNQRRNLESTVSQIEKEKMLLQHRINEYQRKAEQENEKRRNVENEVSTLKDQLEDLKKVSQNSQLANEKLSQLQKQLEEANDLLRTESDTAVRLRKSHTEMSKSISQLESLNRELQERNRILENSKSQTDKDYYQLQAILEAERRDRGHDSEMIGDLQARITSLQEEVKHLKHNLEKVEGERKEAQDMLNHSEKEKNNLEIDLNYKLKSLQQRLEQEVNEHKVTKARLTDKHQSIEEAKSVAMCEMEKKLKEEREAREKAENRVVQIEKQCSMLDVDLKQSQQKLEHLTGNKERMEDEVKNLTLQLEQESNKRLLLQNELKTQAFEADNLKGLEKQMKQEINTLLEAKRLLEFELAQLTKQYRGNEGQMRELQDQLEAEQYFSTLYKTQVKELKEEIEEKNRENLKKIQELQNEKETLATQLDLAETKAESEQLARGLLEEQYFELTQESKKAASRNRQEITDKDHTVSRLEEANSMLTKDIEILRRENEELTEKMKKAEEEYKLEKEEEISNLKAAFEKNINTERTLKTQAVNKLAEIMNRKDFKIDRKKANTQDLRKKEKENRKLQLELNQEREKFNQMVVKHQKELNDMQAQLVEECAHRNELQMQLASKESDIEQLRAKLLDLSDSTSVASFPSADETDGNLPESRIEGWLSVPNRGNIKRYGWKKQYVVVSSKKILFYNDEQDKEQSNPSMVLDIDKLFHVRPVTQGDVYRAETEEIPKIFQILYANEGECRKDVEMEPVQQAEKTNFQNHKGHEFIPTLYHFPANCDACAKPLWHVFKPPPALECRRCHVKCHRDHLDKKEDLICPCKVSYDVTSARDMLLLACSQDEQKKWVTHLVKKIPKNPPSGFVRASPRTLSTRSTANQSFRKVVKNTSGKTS

Activated CDC42 kinase 1 = Activated CDC42 kinase 1 (Homo sapiens, UniProt Q07912); test: Inhibition of N-terminal GST-tagged recombinant human ACK1 (1 to 389 residues) expressed in baculovirus infected Sf21 cells assessed as residual activity at 1 uM relative to control
[9] = biological target: Serine/threonine-protein kinase SIK1 (Homo sapiens) (UniProt P57059); test: Inhibition of N-terminal 6His-tagged recombinant human SIK (1 to 281 residues) expressed in baculovirus infected Sf21 cells assessed as residual activity at 1 uM relative to control
Serine/threonine-protein kinase SIK1 (Homo sapiens), sequence (P57059 whole entry, the tested form may be a part): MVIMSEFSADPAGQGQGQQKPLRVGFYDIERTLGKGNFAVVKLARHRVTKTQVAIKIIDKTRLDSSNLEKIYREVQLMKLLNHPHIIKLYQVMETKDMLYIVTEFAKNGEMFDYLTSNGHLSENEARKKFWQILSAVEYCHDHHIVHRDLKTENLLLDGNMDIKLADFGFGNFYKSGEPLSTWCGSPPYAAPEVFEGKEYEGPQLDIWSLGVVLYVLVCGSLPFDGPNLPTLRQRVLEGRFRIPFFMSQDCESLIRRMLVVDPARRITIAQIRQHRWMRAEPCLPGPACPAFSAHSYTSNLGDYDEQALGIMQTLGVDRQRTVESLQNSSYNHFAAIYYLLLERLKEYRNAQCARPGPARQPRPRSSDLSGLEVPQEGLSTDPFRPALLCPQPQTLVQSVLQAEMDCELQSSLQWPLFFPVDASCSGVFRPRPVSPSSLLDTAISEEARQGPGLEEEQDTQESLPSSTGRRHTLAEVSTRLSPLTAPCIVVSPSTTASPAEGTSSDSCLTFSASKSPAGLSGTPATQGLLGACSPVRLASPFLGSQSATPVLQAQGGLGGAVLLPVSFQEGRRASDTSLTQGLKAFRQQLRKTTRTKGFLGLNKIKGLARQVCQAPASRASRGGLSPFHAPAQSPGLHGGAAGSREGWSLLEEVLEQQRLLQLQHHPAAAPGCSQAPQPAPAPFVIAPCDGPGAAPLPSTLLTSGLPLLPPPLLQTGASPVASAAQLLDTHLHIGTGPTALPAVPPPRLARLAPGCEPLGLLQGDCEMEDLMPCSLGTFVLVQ

HT-1080 = test: Antiproliferative activity against human HT-1080 cells assessed as inhibition of cell growth incubated for 72 hrs by cell-titer glo assay; type: functional, cell-based; details: HT-1080, 72 h
In short: (§3)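 Cells seeded at 10,000–30,000/cm² (adherent) or 100,000/mL (nonadherent) in medium with 10% fetal calf serum; after 24 h, treated in duplicate with serial dilutions for 72 h. Viable cell number read by CellTiter-Glo luminescence; IC50 from sigmoidal fit; at least two independent experiments.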

SW948 = test: Antiproliferative activity against human SW948 cells assessed as inhibition of cell growth incubated for 72 hrs by cell-titer glo assay; type: functional, cell-based; details: SW948, 72 h
A2780 = test: Induction of DNA damage in human A2780 cells assessed as H2AX phosphorylation at 0.5 to 1 uM incubated for 8 hrs by Western blotting analysis; type: functional, cell-based; details: dose 0.5-1 µM
U2OS = test: Antiproliferative activity against human U2OS cells assessed as inhibition of cell growth incubated for 72 hrs by cell-titer glo assay; type: functional, cell-based
[10] = biological target: Homeodomain-interacting protein kinase 2 (Homo sapiens) (UniProt Q9H2X6); test: Inhibition of N-terminal His6-tagged recombinant human HIPK2 (165 to 564 residues) expressed in baculovirus infected Sf21 cells assessed as residual activity at 0.1 uM relative to control
Homeodomain-interacting protein kinase 2 (Homo sapiens), sequence (Q9H2X6 whole entry, looked up, the tested form may be a part): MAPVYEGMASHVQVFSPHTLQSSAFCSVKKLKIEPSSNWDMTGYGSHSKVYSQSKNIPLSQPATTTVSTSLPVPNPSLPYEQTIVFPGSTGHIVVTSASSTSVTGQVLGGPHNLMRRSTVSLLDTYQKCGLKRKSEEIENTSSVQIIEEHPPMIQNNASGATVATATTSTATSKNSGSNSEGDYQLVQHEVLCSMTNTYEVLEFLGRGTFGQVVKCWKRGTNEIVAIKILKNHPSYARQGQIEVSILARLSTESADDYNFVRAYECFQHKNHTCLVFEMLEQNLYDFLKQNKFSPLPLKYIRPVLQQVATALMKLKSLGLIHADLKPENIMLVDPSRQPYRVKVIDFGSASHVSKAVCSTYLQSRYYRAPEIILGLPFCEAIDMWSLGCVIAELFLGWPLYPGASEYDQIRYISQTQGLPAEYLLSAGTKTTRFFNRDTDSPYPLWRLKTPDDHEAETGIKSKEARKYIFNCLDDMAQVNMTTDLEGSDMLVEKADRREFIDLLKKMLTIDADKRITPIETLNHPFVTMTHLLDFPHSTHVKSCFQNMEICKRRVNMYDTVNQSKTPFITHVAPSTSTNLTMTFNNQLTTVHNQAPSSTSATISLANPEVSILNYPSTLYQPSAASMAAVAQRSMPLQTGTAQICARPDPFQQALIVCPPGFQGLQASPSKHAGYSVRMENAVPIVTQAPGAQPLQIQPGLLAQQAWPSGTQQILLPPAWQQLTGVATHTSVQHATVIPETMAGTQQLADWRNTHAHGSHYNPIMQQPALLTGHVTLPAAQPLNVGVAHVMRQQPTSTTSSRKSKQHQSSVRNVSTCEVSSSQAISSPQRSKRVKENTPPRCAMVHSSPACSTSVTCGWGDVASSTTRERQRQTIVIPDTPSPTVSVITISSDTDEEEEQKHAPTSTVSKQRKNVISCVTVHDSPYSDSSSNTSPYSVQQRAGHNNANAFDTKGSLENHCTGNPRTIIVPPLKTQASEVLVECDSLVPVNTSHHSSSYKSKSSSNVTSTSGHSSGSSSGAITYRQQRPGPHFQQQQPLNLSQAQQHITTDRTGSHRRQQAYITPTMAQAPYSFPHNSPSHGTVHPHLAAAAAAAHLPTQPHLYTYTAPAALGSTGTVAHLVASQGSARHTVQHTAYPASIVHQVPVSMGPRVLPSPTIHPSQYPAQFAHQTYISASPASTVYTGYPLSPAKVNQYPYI

[11] = biological target: BDNF/NT-3 growth factors receptor (Homo sapiens) (UniProt Q16620); test: Inhibition of N-terminal His6 tagged recombinant human TrkB (455 to end residues) expressed in baculovirus infected Sf21 cells assessed as residual activity at 1 uM relative to control
Granta-519 = test: Antiproliferative activity against human Granta-519 cells assessed as inhibition of cell growth incubated for 72 hrs by cell-titer glo assay; type: functional, cell-based; details: Granta-519, 72 h; in short: as §3
[12] = biological target: Serine/threonine-protein kinase haspin (Homo sapiens, UniProt Q8TF76); test: Inhibition of Haspin (unknown origin) in presence of [gamma-33P]ATP
Serine/threonine-protein kinase haspin, sequence (Q8TF76 whole entry): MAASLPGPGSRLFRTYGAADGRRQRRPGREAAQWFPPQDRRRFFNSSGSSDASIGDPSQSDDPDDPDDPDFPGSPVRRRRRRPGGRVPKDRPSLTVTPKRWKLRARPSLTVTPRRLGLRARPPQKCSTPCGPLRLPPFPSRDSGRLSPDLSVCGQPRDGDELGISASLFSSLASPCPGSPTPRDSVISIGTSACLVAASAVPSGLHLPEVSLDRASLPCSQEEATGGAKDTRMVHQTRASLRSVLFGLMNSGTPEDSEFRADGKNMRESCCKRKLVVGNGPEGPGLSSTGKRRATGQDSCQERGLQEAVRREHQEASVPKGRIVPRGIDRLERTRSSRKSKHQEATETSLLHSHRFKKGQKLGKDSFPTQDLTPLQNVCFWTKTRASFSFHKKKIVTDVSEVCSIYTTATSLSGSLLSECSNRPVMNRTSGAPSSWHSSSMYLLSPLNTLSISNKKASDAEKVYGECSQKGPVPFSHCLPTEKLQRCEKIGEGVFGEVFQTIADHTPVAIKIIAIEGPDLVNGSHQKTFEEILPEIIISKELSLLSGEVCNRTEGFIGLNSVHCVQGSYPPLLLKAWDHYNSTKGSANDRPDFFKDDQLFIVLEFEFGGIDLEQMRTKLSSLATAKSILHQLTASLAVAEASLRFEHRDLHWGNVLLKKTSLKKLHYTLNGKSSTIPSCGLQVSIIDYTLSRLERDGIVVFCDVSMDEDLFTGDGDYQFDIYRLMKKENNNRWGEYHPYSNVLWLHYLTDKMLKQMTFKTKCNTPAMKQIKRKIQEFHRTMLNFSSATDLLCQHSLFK

U-251 = test: Antiproliferative activity against human U-251 cells assessed as inhibition of cell growth incubated for 72 hrs by cell-titer glo assay; type: functional, cell-based; details: U-251, 72 h
HCC1937 = test: Antiproliferative activity against human HCC1937 cells assessed as inhibition of cell growth incubated for 72 hrs by cell-titer glo assay; type: functional, cell-based; details: HCC1937, 72 h; in short: as §3
TK-10 = test: Antiproliferative activity against human TK-10 cells assessed as inhibition of cell growth incubated for 72 hrs by cell-titer glo assay; type: functional, cell-based; details: TK-10, 72 h
T84 = test: Antiproliferative activity against human T84 cells assessed as inhibition of cell growth incubated for 72 hrs by cell-titer glo assay; type: functional, cell-based; details: T84, 72 h
CAL-51 = test: Antiproliferative activity against human CAL-51 cells assessed as inhibition of cell growth incubated for 72 hrs by cell-titer glo assay; type: functional, cell-based; details: CAL-51, 72 h; in short: as §1
SR = test: Antiproliferative activity against human SR cells assessed as inhibition of cell growth incubated for 72 hrs by cell-titer glo assay; type: functional, cell-based
SAOS-2 = test: Antiproliferative activity against human SAOS-2 cells assessed as inhibition of cell growth incubated for 72 hrs by cell-titer glo assay; type: functional, cell-based; details: SAOS-2, 72 h; in short: as §2
NCI-H358 = test: Antiproliferative activity against human NCI-H358 cells assessed as inhibition of cell growth incubated for 72 hrs by cell-titer glo assay; type: functional, cell-based; details: NCI-H358, 72 h; in short: as §2

Q: Which Activity [1] does the source give for `CN1CCN(c2ccc(OC(F)(F)F)c(Nc3ncc4c(n3)-c3c(c(C(N)=O)nn3CCO)CC4)c2)CC1` [ONVANSERTIB] here?
A: Its Activity is 85%.

Q: And the Activity [2]?
A: The Activity was 96%.

Q: What about the Activity (NHDF) of the same compound?
A: Its Activity is “Non-Toxic”.

Q: What about the IC50 (AU565) of the same compound?
A: The IC50 was 11 nM.

Q: And the Activity [3]?
A: Its Activity is 113%.

Q: What about the IC50 [4] of the same compound?
A: Its IC50 is 22 nM.

Q: And the Activity [5]?
A: The Activity was 30%.

Q: What about the Activity [6] of the same compound?
A: The Activity was 85%.

Q: And the Activity [7]?
A: The Activity was 127%.

Q: What about the Activity [8] of the same compound?
A: The Activity was 132%.

Q: What about the Activity (Activated CDC42 kinase 1) of the same compound?
A: Its Activity is 89%.

Q: And the Activity [9]?
A: The Activity was 93%.

Q: And the IC50 (HT-1080)?
A: Its IC50 is 59 nM.

Q: And the IC50 (SW948)?
A: The IC50 was 124 nM.

Q: And the Activity (A2780)?
A: Its Activity is “Active”.

Q: What about the IC50 (U2OS) of the same compound?
A: Its IC50 is 285 nM.

Q: What about the Activity [10] of the same compound?
A: Its Activity is 118%.

Q: What about the Activity [11] of the same compound?
A: The Activity was 80%.

Q: What about the IC50 (Granta-519) of the same compound?
A: The IC50 was 29 nM.

Q: And the IC50 [12]?
A: The IC50 was greater than 10000 nM.

Q: And the IC50 (U-251)?
A: The IC50 was 190 nM.

Q: What about the IC50 (HCC1937) of the same compound?
A: The IC50 was 595 nM.

Q: What about the IC50 (TK-10) of the same compound?
A: The IC50 was 1210 nM.

Q: What about the IC50 (T84) of the same compound?
A: The IC50 was 174 nM.

Q: What about the IC50 (CAL-51) of the same compound?
A: The IC50 was 19 nM.

Q: What about the IC50 (SR) of the same compound?
A: The IC50 was 47 nM.

Q: And the IC50 (SAOS-2)?
A: Its IC50 is 45 nM.

Q: What about the IC50 (NCI-H358) of the same compound?
A: The IC50 was 175 nM.
